Data set [1] has as its target T1, Signal transducer and activator of transcription 3 (Homo sapiens, UniProt P40763). Description: Inhibition of STAT3 in human MDA-MB-468 cells assessed as reduction in cyclin D1 expression at 10 uM by Western blotting. The format is cell-based. The essentials:
(§1)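 MDA-MB-468 breast cancer cells were treated with compound at a series of concentrations. Cell lysates were analysed by Western blotting for c-myc, cyclin D1 and survivin, with STAT3 Tyr705 phosphorylation probed alongside.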

For data set [2], the species on record is Mus musculus. Description: Toxicity in BALB/cA-v/v nude mouse assessed as increase in body weight relative to control. Conditions: in vivo. The format is organism-based. The essentials: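 Human SCC-3 lymphoma cells implanted subcutaneously in nude mice. Compound given by oral gavage at 160 mg/kg once daily for 4 days. Tumour growth was assessed on day 4 against untreated controls, with significance taken at p < 0.05. Body weight and signs of toxicity were monitored over the same period.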

Data set [3] has as its target T1, Signal transducer and activator of transcription 3. Description: Inhibition of STAT3 in human MDA-MB-468 cells assessed as reduction in c-myc expression at 20 uM by Western blotting. Type of data set: cell-based. The essentials: as §1
In general terms: Immunoblotting shows a protein as a band on a membrane.

Data set [4] has the same target. The experiment in a line: Inhibition of STAT3 in human MDA-MB-468 cells assessed as reduction in survivin expression at 20 uM by Western blotting. Type of data set: cell-based. The essentials: as §1
For data set [5], the species on record is Mus musculus. The experiment in a line: Toxicity in BALB/cA-v/v nude mouse assessed as mortality. The format is organism-based. Conditions: in vivo.
The target in data set [6] is T1, Signal transducer and activator of transcription 3. Description: Inhibition of STAT3 in human MDA-MB-468 cells assessed as reduction in survivin expression at 50 uM by Western blotting. Type of data set: cell-based. The essentials: as §1
The target is the same in data set [7]. The experiment in a line: Inhibition of STAT3 transcriptional activity in human HeLa cells by luciferase reporter gene assay. Type of data set: cell-based. The essentials:
(§2)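 STAT3-dependent luciferase reporter gene assay in HeLa cells. Activity is reported as percent inhibition at a single 100 μM concentration, or as an IC50.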
(Reporter assays use an easily measured gene product as a stand-in for the process of interest.)

The target is the same in data set [8]. Description: Inhibition of STAT3 in IL-6 stimulated human MDA-MB-468 cells assessed as reduction in amplification of c-myc promoter by CHIP assay. The format is cell-based. Put shortly: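 Chromatin immunoprecipitation in compound-treated MDA-MB-468 breast cancer cells. STAT3 occupancy of the c-myc promoter was judged by amplification of the c-myc promoter from the immunoprecipitate.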

Data set [9] has the same target. Description: Inhibition of STAT3 dimerization transfected in HEK293 cells at 100 uM after 24 hrs followed by 1 hr stimulation with 50 ng/ml IL-6 by FRET assay. Conditions: 10 uM, in the assay text read “at 10 uM” for “at 100 uM”. The format is cell-based. The essentials: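 Cell-based FRET dimerization read-out in HEK293 cells co-expressing STAT3-CFP and STAT3-YFP. Cells were pretreated with compound before IL-6 stimulation, and the FRET signal from the STAT3–STAT3 interaction was measured. Values are given as percent inhibition of the signal.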

Data set [10] has the same target. Description: Inhibition of STAT3 transcriptional activity in human HeLa cells at 100 uM by luciferase reporter gene assay. Type of data set: cell-based. The essentials:
as §2

The target is the same in data set [11]. Description: Inhibition of STAT3 DNA binding activity in IL-6 stimulated human MDA-MB-468 cells at 50 uM by transcription factor ELISA. Type of data set: cell-based. A general note: In an ELISA, binding on a coated surface is turned into a signal by an enzyme label.
Data set [12] deals with T2, Signal transducer and activator of transcription 5B (Homo sapiens) (UniProt P51692).
T2 sequence (whole entry): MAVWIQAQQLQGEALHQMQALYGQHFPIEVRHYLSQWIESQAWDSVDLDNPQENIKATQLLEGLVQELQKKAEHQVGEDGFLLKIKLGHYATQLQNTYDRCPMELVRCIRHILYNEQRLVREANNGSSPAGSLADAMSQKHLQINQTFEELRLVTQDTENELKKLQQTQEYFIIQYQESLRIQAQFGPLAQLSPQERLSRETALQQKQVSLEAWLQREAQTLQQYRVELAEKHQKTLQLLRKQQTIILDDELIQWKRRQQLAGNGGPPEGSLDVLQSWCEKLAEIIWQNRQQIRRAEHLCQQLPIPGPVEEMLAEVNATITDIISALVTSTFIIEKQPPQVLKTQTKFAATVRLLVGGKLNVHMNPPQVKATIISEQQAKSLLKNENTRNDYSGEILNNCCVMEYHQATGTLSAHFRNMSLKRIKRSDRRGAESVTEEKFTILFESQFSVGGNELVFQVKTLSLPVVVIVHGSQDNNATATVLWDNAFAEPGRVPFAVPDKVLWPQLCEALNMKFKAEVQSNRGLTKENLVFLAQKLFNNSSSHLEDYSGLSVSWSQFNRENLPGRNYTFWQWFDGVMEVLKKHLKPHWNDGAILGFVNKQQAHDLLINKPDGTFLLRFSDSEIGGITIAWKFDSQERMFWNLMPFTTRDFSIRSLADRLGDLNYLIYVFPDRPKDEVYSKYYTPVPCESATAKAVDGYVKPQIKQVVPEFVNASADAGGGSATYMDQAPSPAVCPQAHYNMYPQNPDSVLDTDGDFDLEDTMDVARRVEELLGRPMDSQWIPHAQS
Description: Inhibition of STAT5b DNA binding activity in IL-6 stimulated human MDA-MB-468 cells at 50 uM by transcription factor ELISA. Type of data set: cell-based.

Data set [13] addresses T1, Signal transducer and activator of transcription 3. Description: Inhibition of STAT3 in human MDA-MB-468 cells assessed as reduction in cyclin D1 expression at 50 uM by Western blotting. The format is cell-based. The essentials:
as §1

For one compound, inhibition, Activity and IC50 results are on record in ChEMBL document CHEMBL1687687, “Identification of a New Series of STAT3 Inhibitors by Virtual Screening” (ACS Med Chem Lett, 2010).

Activity calls are given as the source filed them. No cut-off for these calls is given here.

One may read the inhibition as the percentage by which the read-out fell short of the control. As usually defined, the IC50 is the concentration that gives 50% inhibition.

T1 sequence (P40763 whole entry): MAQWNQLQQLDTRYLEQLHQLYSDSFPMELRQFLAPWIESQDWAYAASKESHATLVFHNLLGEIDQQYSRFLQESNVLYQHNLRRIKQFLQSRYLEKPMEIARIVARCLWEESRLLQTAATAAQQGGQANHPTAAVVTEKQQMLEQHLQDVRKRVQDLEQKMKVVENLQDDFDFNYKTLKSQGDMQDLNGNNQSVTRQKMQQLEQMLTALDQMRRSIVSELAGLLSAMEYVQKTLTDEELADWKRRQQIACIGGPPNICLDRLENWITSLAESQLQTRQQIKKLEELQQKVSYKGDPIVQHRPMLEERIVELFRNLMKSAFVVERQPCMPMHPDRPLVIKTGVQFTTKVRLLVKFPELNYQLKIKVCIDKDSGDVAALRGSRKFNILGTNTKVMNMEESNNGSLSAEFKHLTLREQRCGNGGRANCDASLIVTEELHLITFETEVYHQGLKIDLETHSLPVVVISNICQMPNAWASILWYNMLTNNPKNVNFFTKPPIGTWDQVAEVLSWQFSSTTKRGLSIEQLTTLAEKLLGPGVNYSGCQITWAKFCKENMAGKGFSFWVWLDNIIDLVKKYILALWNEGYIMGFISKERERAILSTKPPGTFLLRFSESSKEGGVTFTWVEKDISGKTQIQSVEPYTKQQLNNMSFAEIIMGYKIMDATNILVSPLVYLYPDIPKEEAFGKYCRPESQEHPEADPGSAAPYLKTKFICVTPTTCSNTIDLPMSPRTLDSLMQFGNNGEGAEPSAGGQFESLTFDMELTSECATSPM

Turning to `O=C(Nc1nnc(-c2ccco2)o1)c1cc(-c2ccccc2)nc2ccccc12`, the inhibition entry in [1], in data set [3], in [4], in data set [6], in data set [8] and in [11] was “Active” each time. Moreover, in data set [13], the inhibition entry was “Active”. In addition, the Activity result in [2] and in data set [5] was “Non-toxic” throughout. The IC50 in data set [7] was found to be 74 µM. Moreover, the inhibition in data set [9] came out at 9%; in data set [10], 99%. The inhibition result in data set [12] was “inactive”.
